From ChEMBL document CHEMBL1151206, “Glycosidase-inhibiting pyrrolidines and pyrrolizidines with a long side chain in Scilla peruviana” (J Nat Prod, 2004)

Key:
[1] = target: Alpha-galactosidase (Coffea arabica) (UniProt Q42656); assay: Inhibition of coffee bean alpha-galactosidase at 1000 uM by spectrophotometry
In short: (§1)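 Commercial enzymes (P. decumbens alpha-L-rhamnosidase at pH 4.5, bovine epididymis alpha-L-fucosidase at pH 5.5, coffee bean alpha-galactosidase at pH 6.5) were incubated with 2 mM p-nitrophenyl glycoside in a 1 mL reaction. The reaction was stopped with 2 mL of 400 mM Na2CO3 and p-nitrophenol was read at 400 nm.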

[2] = Inhibition of Caldocellum saccharolyticum beta-glucosidase by spectrophotometry; parameters: species or system Caldicellulosiruptor saccharolyticus
In short: (§2)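 Commercial enzyme assayed with the matching p-nitrophenyl glycoside (2 mM) in a 1 mL reaction, at pH 5.0 for the C. saccharolyticum and almond beta-glucosidases, pH 6.8 for bovine liver beta-galactosidase and pH 6.8 for yeast alpha-glucosidase. The reaction was stopped with 2 mL of 400 mM Na2CO3 and released p-nitrophenol was read at 400 nm. IC50 was determined.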

Rattus norvegicus [3] = species: Rattus norvegicus; assay: Inhibition of rat epididymis beta-galactosidase at 1000 uM by spectrophotometry
In short: (§3)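 Enzyme source was rat epididymal fluid purified from epididymis, assayed at pH 5.2 with 2 mM of the relevant p-nitrophenyl glycoside in a 1 mL reaction. The reaction was stopped with 2 mL of 400 mM Na2CO3 and p-nitrophenol was measured at 400 nm.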

[4] = Inhibition of rat epididymis alpha-mannosidase by spectrophotometry
In short: (§4)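 Substrate was the matching p-nitrophenyl glycoside at 2 mM. Penicillium decumbens α-L-rhamnosidase was run at pH 4.5. α-Mannosidase came from purified rat epididymal fluid and was run at pH 5.2. Reactions were stopped with 400 mM Na2CO3, and released p-nitrophenol was read at 400 nm.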

Beta-galactosidase = target: T1, Beta-galactosidase (Bos taurus, UniProt Q58D55); assay: Inhibition of bovine liver beta-galactosidase by spectrophotometry; in short: as §2
T1 sequence (Q58D55 whole entry): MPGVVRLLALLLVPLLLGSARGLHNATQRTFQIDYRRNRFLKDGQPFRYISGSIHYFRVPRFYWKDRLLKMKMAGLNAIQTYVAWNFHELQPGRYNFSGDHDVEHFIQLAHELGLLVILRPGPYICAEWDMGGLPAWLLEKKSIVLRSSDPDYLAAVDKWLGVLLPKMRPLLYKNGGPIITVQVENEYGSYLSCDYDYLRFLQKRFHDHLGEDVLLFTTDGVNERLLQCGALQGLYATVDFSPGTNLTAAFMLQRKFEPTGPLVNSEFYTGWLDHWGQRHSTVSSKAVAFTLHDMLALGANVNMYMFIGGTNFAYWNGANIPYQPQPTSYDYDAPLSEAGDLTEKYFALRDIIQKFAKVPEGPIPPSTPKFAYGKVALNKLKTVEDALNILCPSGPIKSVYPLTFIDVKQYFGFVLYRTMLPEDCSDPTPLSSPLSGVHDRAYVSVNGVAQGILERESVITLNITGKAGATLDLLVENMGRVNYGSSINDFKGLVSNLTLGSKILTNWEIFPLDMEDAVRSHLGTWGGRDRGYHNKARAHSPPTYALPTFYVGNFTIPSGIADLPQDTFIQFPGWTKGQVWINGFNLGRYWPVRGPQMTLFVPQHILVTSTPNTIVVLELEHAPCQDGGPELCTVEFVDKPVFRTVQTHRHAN

[5] = target: T2, Beta-mannosidase (Rattus norvegicus) (UniProt Q4FZV0); assay: Inhibition of rat epididymis beta-mannosidase at 1000 uM by spectrophotometry
T2 sequence (whole entry): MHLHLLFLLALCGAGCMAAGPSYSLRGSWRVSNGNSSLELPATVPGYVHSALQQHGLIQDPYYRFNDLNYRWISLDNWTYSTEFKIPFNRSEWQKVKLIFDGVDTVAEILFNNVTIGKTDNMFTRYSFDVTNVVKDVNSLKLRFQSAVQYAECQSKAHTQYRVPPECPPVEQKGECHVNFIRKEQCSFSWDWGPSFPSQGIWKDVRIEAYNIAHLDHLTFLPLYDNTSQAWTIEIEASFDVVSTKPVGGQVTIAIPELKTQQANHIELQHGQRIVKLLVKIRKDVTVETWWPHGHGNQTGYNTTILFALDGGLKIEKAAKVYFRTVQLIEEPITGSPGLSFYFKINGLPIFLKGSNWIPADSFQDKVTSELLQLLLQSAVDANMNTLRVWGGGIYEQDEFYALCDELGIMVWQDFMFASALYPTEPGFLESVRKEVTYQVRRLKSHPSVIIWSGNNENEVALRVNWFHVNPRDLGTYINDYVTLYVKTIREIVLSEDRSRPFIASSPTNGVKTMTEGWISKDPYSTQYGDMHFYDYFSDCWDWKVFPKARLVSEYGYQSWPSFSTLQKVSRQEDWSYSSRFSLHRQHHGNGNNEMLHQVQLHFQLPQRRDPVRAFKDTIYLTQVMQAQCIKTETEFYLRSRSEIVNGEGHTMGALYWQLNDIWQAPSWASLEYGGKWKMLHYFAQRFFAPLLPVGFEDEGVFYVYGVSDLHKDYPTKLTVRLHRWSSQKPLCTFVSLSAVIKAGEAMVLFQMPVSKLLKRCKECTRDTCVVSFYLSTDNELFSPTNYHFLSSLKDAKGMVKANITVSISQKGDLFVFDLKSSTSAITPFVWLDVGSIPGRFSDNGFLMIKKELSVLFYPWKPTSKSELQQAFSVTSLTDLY

[6] = Inhibition of almond beta-glucosidase by spectrophotometry; parameters: species or system Prunus dulcis; in short: as §2
[7] = Inhibition of rice alpha-glucosidase by spectrophotometry; parameters: species or system Oryza sativa
[8] = target: T3, Lysosomal acid glucosylceramidase (Homo sapiens) (UniProt P04062); assay: Inhibition of human placental beta-glucocerebrosidase at 1000 uM by spectrophotometry
T3 sequence (whole entry): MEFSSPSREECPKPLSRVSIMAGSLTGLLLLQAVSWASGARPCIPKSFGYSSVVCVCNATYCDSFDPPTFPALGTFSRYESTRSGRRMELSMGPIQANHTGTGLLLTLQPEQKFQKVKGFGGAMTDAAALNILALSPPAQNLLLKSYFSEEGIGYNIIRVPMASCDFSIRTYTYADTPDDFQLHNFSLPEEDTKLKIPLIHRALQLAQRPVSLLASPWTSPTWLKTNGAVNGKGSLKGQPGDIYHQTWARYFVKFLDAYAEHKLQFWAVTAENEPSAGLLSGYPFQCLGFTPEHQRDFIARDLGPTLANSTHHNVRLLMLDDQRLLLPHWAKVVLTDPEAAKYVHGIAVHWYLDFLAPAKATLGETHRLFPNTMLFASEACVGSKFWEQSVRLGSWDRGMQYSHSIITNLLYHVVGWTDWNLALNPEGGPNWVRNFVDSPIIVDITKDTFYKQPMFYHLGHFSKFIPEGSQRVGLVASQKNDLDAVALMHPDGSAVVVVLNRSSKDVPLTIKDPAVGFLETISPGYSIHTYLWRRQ

[9] = target: T4, Tissue alpha-L-fucosidase (Bos taurus) (UniProt Q2KIM0); assay: Inhibition of bovine epididymis alpha-L-fucosidase at 1000 uM by spectrophotometry; in short: as §1
T4 sequence (whole entry): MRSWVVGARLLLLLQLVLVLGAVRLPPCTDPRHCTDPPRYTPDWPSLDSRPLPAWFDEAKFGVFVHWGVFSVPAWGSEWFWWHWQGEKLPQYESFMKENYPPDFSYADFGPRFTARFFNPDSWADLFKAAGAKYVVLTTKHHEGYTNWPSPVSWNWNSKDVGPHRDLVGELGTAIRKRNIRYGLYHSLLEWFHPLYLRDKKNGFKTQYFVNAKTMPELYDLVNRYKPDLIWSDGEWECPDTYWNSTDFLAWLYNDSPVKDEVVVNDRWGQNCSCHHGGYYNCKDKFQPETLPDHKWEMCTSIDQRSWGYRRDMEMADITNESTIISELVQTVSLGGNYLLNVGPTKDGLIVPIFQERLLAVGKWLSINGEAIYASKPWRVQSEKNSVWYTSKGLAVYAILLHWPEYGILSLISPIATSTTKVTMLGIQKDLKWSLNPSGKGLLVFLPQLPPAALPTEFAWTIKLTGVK

[10] = Inhibition of yeast alpha-glucosidase by spectrophotometry; parameters: species or system Saccharomyces cerevisiae; in short: as §2
[11] = Inhibition of Penicillium decumbens alpha-L-rhamnosidase by spectrophotometry; in short: as §4
Rattus norvegicus [12] = species: Rattus norvegicus; assay: Inhibition of rat epididymis alpha-mannosidase at 1000 uM by spectrophotometry; in short: as §3
Oryza sativa = assay: Inhibition of rice alpha-glucosidase at 1000 uM by spectrophotometry
Penicillium decumbens = assay: Inhibition of Penicillium decumbens alpha-L-rhamnosidase at 1000 uM by spectrophotometry; in short: as §1
Prunus dulcis = assay: Inhibition of almond beta-glucosidase at 1000 uM by spectrophotometry
[13] = test system: maltase-glucoamylase (Rattus norvegicus); assay: Inhibition of rat intestinal maltase at 1000 uM by spectrophotometry
Beta-mannosidase = target: T5, Beta-mannosidase (Rattus norvegicus, UniProt Q4FZV0); assay: Inhibition of rat epididymis beta-mannosidase by spectrophotometry; in short: as §3
T5 sequence (Q4FZV0 whole entry): T2 sequence (whole entry)

[14] = target: T6, Beta-galactosidase (Bos taurus) (UniProt Q58D55); assay: Inhibition of bovine liver beta-galactosidase at 1000 uM by spectrophotometry
T6 sequence (whole entry): T1 sequence (Q58D55 whole entry)

Saccharomyces cerevisiae = assay: Inhibition of yeast alpha-glucosidase at 1000 uM by spectrophotometry
[15] = target: T7, Lysosomal acid glucosylceramidase (Homo sapiens, UniProt P04062); assay: Inhibition of human placental beta-glucocerebrosidase by spectrophotometry
T7 sequence (P04062 whole entry): T3 sequence (whole entry)
In short: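 Human placental beta-glucocerebrosidase (Ceredase) was assayed at pH 5.5 with 2 mM p-nitrophenyl glycoside substrate in a 1 mL reaction. The reaction was stopped with 2 mL of 400 mM Na2CO3 and released p-nitrophenol was read at 400 nm.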

Chain of Alpha-galactosidase (Coffea arabica) (Q42656 16-378 limits assumed): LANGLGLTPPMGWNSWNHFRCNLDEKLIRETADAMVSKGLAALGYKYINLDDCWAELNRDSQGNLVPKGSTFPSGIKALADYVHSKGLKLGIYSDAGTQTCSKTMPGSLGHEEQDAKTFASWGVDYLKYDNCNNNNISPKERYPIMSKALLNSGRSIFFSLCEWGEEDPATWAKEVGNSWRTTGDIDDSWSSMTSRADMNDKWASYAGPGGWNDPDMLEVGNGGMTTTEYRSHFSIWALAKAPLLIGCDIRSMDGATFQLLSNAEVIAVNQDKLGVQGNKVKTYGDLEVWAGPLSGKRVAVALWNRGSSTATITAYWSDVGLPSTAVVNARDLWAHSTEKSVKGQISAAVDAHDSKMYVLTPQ

Row | Structure (SMILES) | inhibition [1] [%] | IC50 [2] [µM] | inhibition (Rattus norvegicus [3]) [%] | IC50 (Beta-galactosidase) [µM] | IC50 [6] [µM] | IC50 [7] [µM] | inhibition [8] [%] | inhibition [9] [%] | IC50 [10] [µM] | inhibition (Rattus norvegicus [12]) [%] | inhibition (Penicillium decumbens) [%] | further results
1 | CC(O)CC(O)[C@@H]1CC[C@@H]2[C@H](O)[C@H](O)[C@@H](CO)N21 (some centres not stated) | < 50 | 5.1 | < 50 | 830 | 9.5 | 300 | < 50 | < 50 | 3.6 |  |  | IC50 [4]: 680 µM; inhibition [5]: < 50%; IC50 [11]: 180 µM
2 | CC(O)CC[C@@H]1C[C@@H](O)[C@@H]2[C@@H](O)[C@H](O)[C@@H](CO)N12 (some centres not stated) | < 50 | 200 | < 50 | 320 |  |  | < 50 | < 50 | 6.6 | < 50 | < 50 | inhibition (Oryza sativa): < 50%; inhibition (Prunus dulcis): < 50%; inhibition [5]: < 50%; inhibition [13]: < 50%
3 | OC[C@@H](O)[C@H]1N[C@H](CO)[C@@H](O)[C@@H]1O |  | 3.2 |  | 4.4 |  |  |  |  |  |  |  | 
4 | OC[C@H]1N[C@H](C(O)CCC[C@@H]2CCC[C@]3(CCCCO3)O2)[C@@H](O)[C@@H]1O (some centres not stated) |  |  |  |  | 0.01 |  |  |  |  |  |  | 
5 | CC(O)C[C@H]1N[C@H](CO)[C@@H](O)[C@@H]1O (some centres not stated) | < 50 | 700 | < 50 | 260 |  | 210 | < 50 | < 50 | 100 | < 50 | < 50 | inhibition (Prunus dulcis): < 50%; IC50 (Beta-mannosidase): 610 µM
6 | OC[C@H]1N[C@H]([C@H](O)CCCC[C@@H]2CCC[C@]3(CCCO3)O2)[C@@H](O)[C@@H]1O |  |  |  |  | 0.01 |  |  |  |  |  |  | 
7 | O=C(CCCCCCC[C@@H](O)[C@H]1N[C@H](CO)[C@@H](O)[C@@H]1O)CCCCO[C@@H]1O[C@H](CO)[C@@H](O)[C@H](O)[C@H]1O |  |  |  |  | 0.01 |  |  |  |  |  |  | 
8 | O=C(CCCCCCCC[C@@H](O)[C@H]1N[C@H](CO)[C@@H](O)[C@@H]1O)CCCO[C@@H]1O[C@H](CO)[C@@H](O)[C@H](O)[C@H]1O |  |  |  |  | 0.01 |  |  |  |  |  |  | 
9 | CC(O)CC[C@@H]1CC[C@@H]2[C@@H](O)[C@H](O)[C@@H](CO)N12 (some centres not stated) | < 50 | 136 | < 50 |  | 49 |  | < 50 | < 50 |  | < 50 | < 50 | inhibition (Oryza sativa): < 50%; inhibition [14]: < 50%; inhibition [5]: < 50%; inhibition [13]: < 50%; inhibition (Saccharomyces cerevisiae): < 50%
10 | CC(O)[C@@H](O)[C@H]1N[C@H](CO)[C@@H](O)[C@@H]1O (some centres not stated) | < 50 | 20 | < 50 | 130 | 120 | 650 | < 50 | < 50 | 630 | < 50 | < 50 | IC50 (Beta-mannosidase): 150 µM; inhibition [13]: < 50%
11 | O=C(CCCO)CCCCCCCC[C@@H](O)[C@H]1N[C@H](CO)[C@@H](O)[C@@H]1O |  |  |  |  | 0.01 |  |  |  |  |  |  | 
12 | OCC(O)CC(O)[C@@H]1CC[C@@H]2[C@H](O)[C@H](O)[C@@H](CO)N21 (some centres not stated) | < 50 | 11.4 | < 50 | 920 | 25.4 | 390 | < 50 | < 50 | 650 | < 50 | < 50 | inhibition [5]: < 50%; inhibition [13]: < 50%
13 | OC[C@@H]1[C@@H](O)[C@H](O)[C@H]2[C@H](O)CCN21 |  |  |  |  |  |  |  |  | 95 |  |  | 
14 | O=C(CCCCO)CCCCCCC[C@@H](O)[C@H]1N[C@H](CO)[C@@H](O)[C@@H]1O |  |  |  |  | 0.01 |  |  |  |  |  |  | 
15 | OCC(O)CCCCC(O)CC(O)CCC[C@@H](O)[C@H]1N[C@H](CO)[C@@H](O)[C@@H]1O (some centres not stated) | < 50 | 0.08 | < 50 | 0.09 | 6.6 | 265 |  | < 50 | 220 | < 50 | < 50 | IC50 [15]: 970 µM; IC50 (Beta-mannosidase): 9.3 µM
